Measurements from PubChem BioAssay.
Values without a mark were called inactive. The source made the active and inactive calls.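 How the source made its calls, unless noted: active means fluorescence slope after compound addition differing from the mean of all screened samples at 99.7% confidence, in either direction; inactive means the rest.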

Biological target: Alpha-2C adrenergic receptor (Homo sapiens) (UniProt P18825)
Assay: modulators of alpha2C/GIRK thallium flux, primary screen, cell-based, HEK293 alpha2C/GIRK1/2 (AID 624);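 further: slope of fluorescence ratio to pre-addition baseline per second over 15 to 24 s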
Conditions: thallium flux BTC fluorescence, at 10 µM, actives lie on both sides

Alpha-2C adrenergic receptor (Homo sapiens), sequence (P18825 whole entry, looked up): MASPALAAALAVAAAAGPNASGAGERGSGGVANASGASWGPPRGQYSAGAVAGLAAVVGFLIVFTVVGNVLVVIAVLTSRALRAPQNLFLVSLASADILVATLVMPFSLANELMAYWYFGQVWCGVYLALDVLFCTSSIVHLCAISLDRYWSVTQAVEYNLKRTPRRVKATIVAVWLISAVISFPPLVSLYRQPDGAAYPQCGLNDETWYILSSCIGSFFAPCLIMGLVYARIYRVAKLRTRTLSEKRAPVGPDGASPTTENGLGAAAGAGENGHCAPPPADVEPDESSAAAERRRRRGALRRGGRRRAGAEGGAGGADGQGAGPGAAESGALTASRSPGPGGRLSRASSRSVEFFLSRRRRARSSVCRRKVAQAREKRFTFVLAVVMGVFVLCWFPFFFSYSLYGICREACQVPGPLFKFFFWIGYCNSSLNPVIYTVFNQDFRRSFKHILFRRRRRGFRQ

For O=C1C=C(O)CC(c2cccs2)C1 (stereo not given), which slope is on record?
Its slope is 0.00523.

Which slope does the source give for Cc1c(C(Nc2ccccn2)c2ccccc2)c(=O)n(-c2ccccc2)n1C (stereo not given) here?
The slope was 0.00524.

For O=C(c1nsnc1-c1ccccc1O)N1CCCCC1, which slope is on record?
The slope was 0.007.

Which slope does the source give for Cc1cc(=O)oc(C)c1C(=O)N1CCN(C)CC1 here?
Its slope is 0.00444.

With CCCOc1ccc(C2NC(=O)NC2=O)cc1 (stereo not given) as the compound, how does the slope read?
Its slope is 0.00583.

Which slope does the source give for O=c1c(-c2ccc3c(c2)OCCO3)c(C(F)(F)F)oc2cc(O)cc(O)c12 here?
Its slope is 0.00864.

Which slope does the source give for Cn1c(=NCC(O)COc2ccccc2)sc2ccccc21 (stereo not given) here?
The slope was 0.00465.

With COc1cc(-c2cc(C(F)(F)F)n3ncc(C(=O)O)c3n2)cc(OC)c1OC as the compound, how does the slope read?
The slope was 0.00431.

For CCOC(=O)CSc1nc(-c2ccncc2)ccc1C#N, which slope is on record?
The slope was 0.00882.

Which slope does the source give for COc1ccc(OCC(O)Cn2c(Nc3cccc(C)c3)nc3c2c(=O)n(C)c(=O)n3C)cc1 (stereo not given) here?
Its slope is 0.00591.

For CCCCn1c2nc3ccccc3nc2c2c(=O)n(CC(C)C)cnc21, which slope is on record?
The slope was 0.00687.

Which slope does the source give for CCN(CC)S(=O)(=O)c1ccc2c(c1)c(C(=O)O)cn2C here?
The slope was 0.00489.

Which slope does the source give for CSc1nc(C)cc(OCCNS(=O)(=O)c2cc(C)ccc2C)n1 here?
The slope was 0.00593.

With CCOc1nc(SC(C(C)=O)C(=O)Nc2ccccc2)nc(N(C)C)n1 (stereo not given) as the compound, how does the slope read?
Its slope is 0.00845.

Which slope does the source give for O=C(Oc1ccccc1N1C(=O)CCC1=O)c1ccco1 here?
Its slope is 0.0069.

With Cc1cc(C)c(C#N)c(SCC(=O)NC2CC2)n1 as the compound, how does the slope read?
The slope was 0.00581.

For COC(=O)c1ccccc1NC=C1C(=O)OC2(CCCCC2)OC1=O, which slope is on record?
The slope was 0.00691.

With Cc1cc(C)n(C(=O)CN2C(=O)CCC2=O)n1 as the compound, how does the slope read?
The slope was 0.00506.

Which slope does the source give for CN1C2C=C3C(C#N)=C(N)C(C#N)(C#N)[C@@H](c4ccsc4)[C@@H]3C1CC2 (stereo not given in full) here?
The slope was 0.00648.

For Cc1ccc(/C=c2\sc3n(c2=O)CN(c2ccc(Br)cc2)CN=3)o1, which slope is on record?
Its slope is 0.00432.

For Clc1ccccc1-c1nn2c(-c3ccccn3)nnc2s1, which slope is on record?
The slope was 0.00777.

For CC(=O)NC1(C(F)(F)F)C(=O)Nc2c1c(=O)n(C)c(=O)n2C (stereo not given), which slope is on record?
The slope was 0.00477.

For CC(Sc1nc(N2CCCCC2)c2c(c1C#N)CCCC2)C(=O)O (stereo not given), which slope is on record?
The slope was 0.00467.

Which slope does the source give for CCN(CC)CCCn1c(C)cc2c(c1=O)C(c1cccc(Cl)c1)C(C#N)=C(N)O2 (stereo not given) here?
The slope was 0.00525.

Which slope does the source give for CCCCOC(=O)CSc1nc(N)c(C#N)c(-c2ccc(OC)cc2)c1C#N here?
The slope was 0.00456.

With COc1ccc(N2CCN(C3CC(=O)NC3=O)CC2)cc1 (stereo not given) as the compound, how does the slope read?
Its slope is 0.00484.

Which slope does the source give for O=C(c1ccco1)N1CCN(c2ncnc3c2[nH]c2ccccc23)CC1 here?
Its slope is 0.00516.

With COc1ccc(OC)c(C2NC(=O)c3sc(=S)n(-c4ccccc4)c3N2)c1 (stereo not given) as the compound, how does the slope read?
Its slope is 0.00525.

With CCOc1ccc(-c2nn3c(-c4ccc(OC)cc4)nnc3s2)cc1 as the compound, how does the slope read?
Its slope is 0.00846.

Which slope does the source give for c1cncc(-c2nnc3sc(C4CCCCC4)nn23)c1 here?
The slope was 0.00837.

Which slope does the source give for Cc1c(C(=O)O)c(=S)sn1CCOc1ccccc1 here?
The slope was 0.00412.

With CCC1(C)Cc2c(sc3c2c(=O)n(C)c2nnc(SCc4ccc5c(c4)OCO5)n32)CO1 (stereo not given) as the compound, how does the slope read?
The slope was 0.00552.

Which slope does the source give for CCCC(=O)N1CCN(c2nc(CC(C)C)c3c(c2C#N)CCC3)CC1 here?
Its slope is 0.00433.

For COC(=O)c1c(C)noc1-c1cc(C)on1, which slope is on record?
The slope was 0.00511.

Which slope does the source give for CN1c2ccccc2N(C)C1c1c(O)ccc2ccccc12 here?
Its slope is 0.00586.

With O=C1CCC(=O)N1CN(C(=O)c1ccco1)c1ccc(Cl)c(Cl)c1 as the compound, how does the slope read?
The slope was 0.00659.

Which slope does the source give for CC(C)Oc1ccc(Cc2c(O)nc(NCCCN(C)C)[nH]c2=O)cc1 here?
Its slope is 0.00657.

With CCCCOc1ccc(CSC(CC(=O)O)C(=O)O)cc1 (stereo not given) as the compound, how does the slope read?
Its slope is 0.00541.

With COCc1cc(=O)[nH]c(Nc2nc3ccc(C)cc3o2)n1 as the compound, how does the slope read?
The slope was 0.00626.

Which slope does the source give for CCOC(=O)CCCCC(=O)NC(CO)C(=O)NC (stereo not given) here?
Its slope is 0.00506.

System: not listed separately
Assay: inhibitors of larval lipid processing in zebrafish, primary screen, whole organism, PED6 fluorescence, gall bladder and intestine (AID 686;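 active means a full or partial loss of lipid-probe fluorescence in the fish gall bladder, intestine or both, judged by eye; inactive means no fluorescence loss, or compound toxic to the fish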;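 further: larvae 5 to 7 days old with five fish per well; signal comes from phospholipase A2 cleavage of quenched PED6 carried via bile; overnight exposure to compound and PED6 before scoring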)
Conditions: Zebrafish larvae PED6 lipid processing, fluorescence scoring; screened at 20 µM (by protocol)
How it was run: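 Test system – live zebrafish larvae aged 5-7 days, whole organism · Buffer or medium – E3 fish medium · Reagent – quenched phospholipase substrate PED6, 100 nM final, ingested by larvae · Doses – 20 µM single dose · Incubation – overnight compound and PED6 incubation · Technique – visual fluorescence microscopy scoring of gall bladder, gut · Read-out basis – visual per-well fluorescence inhibition score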

For O=C1C=C(O)CC(c2cccs2)C1 (stereo not given), which outcome is on record?
Its outcome is “inactive”.

For Cc1c(C(Nc2ccccn2)c2ccccc2)c(=O)n(-c2ccccc2)n1C (stereo not given), which outcome is on record?
The outcome was “inactive”.

Which outcome does the source give for O=C(c1nsnc1-c1ccccc1O)N1CCCCC1 here?
Its outcome is “inactive”.

For Cc1cc(=O)oc(C)c1C(=O)N1CCN(C)CC1, which outcome is on record?
Its outcome is “inactive”.

With CCCOc1ccc(C2NC(=O)NC2=O)cc1 (stereo not given) as the compound, how does the outcome read?
The outcome was “inactive”.

Which outcome does the source give for O=c1c(-c2ccc3c(c2)OCCO3)c(C(F)(F)F)oc2cc(O)cc(O)c12 here?
The outcome was “inactive”.

For Cn1c(=NCC(O)COc2ccccc2)sc2ccccc21 (stereo not given), which outcome is on record?
Its outcome is “inactive”.

For COc1cc(-c2cc(C(F)(F)F)n3ncc(C(=O)O)c3n2)cc(OC)c1OC, which outcome is on record?
Its outcome is “inactive”.

Which outcome does the source give for CCOC(=O)CSc1nc(-c2ccncc2)ccc1C#N here?
The outcome was “inactive”.

Which outcome does the source give for COc1ccc(OCC(O)Cn2c(Nc3cccc(C)c3)nc3c2c(=O)n(C)c(=O)n3C)cc1 (stereo not given) here?
Its outcome is “inactive”.

Which outcome does the source give for CCCCn1c2nc3ccccc3nc2c2c(=O)n(CC(C)C)cnc21 here?
Its outcome is “inactive”.

Which outcome does the source give for CCN(CC)S(=O)(=O)c1ccc2c(c1)c(C(=O)O)cn2C here?
The outcome was “inactive”.

For CSc1nc(C)cc(OCCNS(=O)(=O)c2cc(C)ccc2C)n1, which outcome is on record?
The outcome was “inactive”.

Which outcome does the source give for CCOc1nc(SC(C(C)=O)C(=O)Nc2ccccc2)nc(N(C)C)n1 (stereo not given) here?
The outcome was “inactive”.

For O=C(Oc1ccccc1N1C(=O)CCC1=O)c1ccco1, which outcome is on record?
Its outcome is “inactive”.

For Cc1cc(C)c(C#N)c(SCC(=O)NC2CC2)n1, which outcome is on record?
The outcome was “inactive”.

With COC(=O)c1ccccc1NC=C1C(=O)OC2(CCCCC2)OC1=O as the compound, how does the outcome read?
Its outcome is “inactive”.

Which outcome does the source give for Cc1cc(C)n(C(=O)CN2C(=O)CCC2=O)n1 here?
The outcome was “inactive”.

For CN1C2C=C3C(C#N)=C(N)C(C#N)(C#N)[C@@H](c4ccsc4)[C@@H]3C1CC2 (stereo not given in full), which outcome is on record?
Its outcome is “inactive”.

With Cc1ccc(/C=c2\sc3n(c2=O)CN(c2ccc(Br)cc2)CN=3)o1 as the compound, how does the outcome read?
Its outcome is “inactive”.

With Clc1ccccc1-c1nn2c(-c3ccccn3)nnc2s1 as the compound, how does the outcome read?
The outcome was “inactive”.

With CC(=O)NC1(C(F)(F)F)C(=O)Nc2c1c(=O)n(C)c(=O)n2C (stereo not given) as the compound, how does the outcome read?
Its outcome is “inactive”.

For CC(Sc1nc(N2CCCCC2)c2c(c1C#N)CCCC2)C(=O)O (stereo not given), which outcome is on record?
Its outcome is “inactive”.

Which outcome does the source give for CCN(CC)CCCn1c(C)cc2c(c1=O)C(c1cccc(Cl)c1)C(C#N)=C(N)O2 (stereo not given) here?
The outcome was “inactive”.

Which outcome does the source give for CCCCOC(=O)CSc1nc(N)c(C#N)c(-c2ccc(OC)cc2)c1C#N here?
The outcome was “inactive”.

With COc1ccc(N2CCN(C3CC(=O)NC3=O)CC2)cc1 (stereo not given) as the compound, how does the outcome read?
The outcome was “inactive”.

With O=C(c1ccco1)N1CCN(c2ncnc3c2[nH]c2ccccc23)CC1 as the compound, how does the outcome read?
The outcome was “inactive”.

Which outcome does the source give for COc1ccc(OC)c(C2NC(=O)c3sc(=S)n(-c4ccccc4)c3N2)c1 (stereo not given) here?
Its outcome is “inactive”.

For CCOc1ccc(-c2nn3c(-c4ccc(OC)cc4)nnc3s2)cc1, which outcome is on record?
Its outcome is “inactive”.

Which outcome does the source give for c1cncc(-c2nnc3sc(C4CCCCC4)nn23)c1 here?
Its outcome is “inactive”.

For Cc1c(C(=O)O)c(=S)sn1CCOc1ccccc1, which outcome is on record?
Its outcome is “inactive”.

With CCC1(C)Cc2c(sc3c2c(=O)n(C)c2nnc(SCc4ccc5c(c4)OCO5)n32)CO1 (stereo not given) as the compound, how does the outcome read?
The outcome was “inactive”.

Which outcome does the source give for CCCC(=O)N1CCN(c2nc(CC(C)C)c3c(c2C#N)CCC3)CC1 here?
The outcome was “inactive”.

With COC(=O)c1c(C)noc1-c1cc(C)on1 as the compound, how does the outcome read?
The outcome was “inactive”.

With CN1c2ccccc2N(C)C1c1c(O)ccc2ccccc12 as the compound, how does the outcome read?
The outcome was “inactive”.

With O=C1CCC(=O)N1CN(C(=O)c1ccco1)c1ccc(Cl)c(Cl)c1 as the compound, how does the outcome read?
Its outcome is “inactive”.

With CC(C)Oc1ccc(Cc2c(O)nc(NCCCN(C)C)[nH]c2=O)cc1 as the compound, how does the outcome read?
Its outcome is “inactive”.

Which outcome does the source give for CCCCOc1ccc(CSC(CC(=O)O)C(=O)O)cc1 (stereo not given) here?
The outcome was “inactive”.

Which outcome does the source give for COCc1cc(=O)[nH]c(Nc2nc3ccc(C)cc3o2)n1 here?
Its outcome is “inactive”.

With CCOC(=O)CCCCC(=O)NC(CO)C(=O)NC (stereo not given) as the compound, how does the outcome read?
Its outcome is “inactive”.
